The source made the active and inactive calls. The rule behind the calls is not given here.
Legend:
L1210 [1] = assay: Antiproliferative activity against mouse L1210 cell line by MTT assay; format: functional, cell-based
Procedure, shortened: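 L1210 cells cultured in RPMI 1640 with 10% fetal calf serum, 2 mM glutamine, penicillin/streptomycin and 10 mM HEPES pH 7.4. Exposed to nine serial drug dilutions in triplicate for 48 h (four doubling times), then read by tetrazolium (MTT) assay. IC50 is the concentration cutting optical density by 50% versus untreated controls; mean of at least three independent experiments.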

KB 3-1 = assay: Antiproliferative activity against human KB-3-1 cell line by MTT assay; format: functional, cell-based
Procedure, shortened: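 KB-3-1 cells grown in DMEM with 10% fetal calf serum, 2 mM glutamine, penicillin/streptomycin and 10 mM HEPES pH 7.4. Microculture tetrazolium assay: nine serial drug dilutions in triplicate for 96 h (four doubling times). IC50 is the concentration halving optical density relative to untreated controls; mean of at least three separate experiments.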

L1210 [2] = assay: Cell cycle arrest in L1210 cell line by accumulation at S phase after 21 hrs; format: functional, cell-based; settings: Mus musculus
Procedure, shortened: (§1)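 L1210 cells at 5 × 10⁵ cells/mL treated 21 h with various drug concentrations. Then ethanol-fixed (70%), washed, and stained 30 min at 20 °C in PBS with 100 µg/mL RNase and 50 µg/mL propidium iodide. Flow cytometry on 10 000 cells per sample. Highest percentage of S-phase cells reported with the concentration giving it.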

Nucleic Acid = assay: Alkylation of DNA at 50 uM by gel shift assay; format: nucleic-acid assay
Procedure, shortened: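 Radiolabeled 117-bp pBS DNA fragment (EcoRI/PvuII cut, 3′-end-labeled at EcoRI site with [³²P]dATP, gel-purified) incubated with drug at 50 µM in 1 mM Na cacodylate pH 7.0, dark, room temperature, 2 h or 24 h. Resolved on native polyacrylamide gel in TBE; bound versus free DNA scored as strong, weak or no alkylation.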

L1210 [3] = assay: Cell cycle arrest in L1210 cell line by accumulation at S phase at 10 uM after 21 hrs; format: functional, Mus musculus; procedure, shortened: as §1
L1210 [4] = assay: Cell cycle arrest in L1210 cell line by accumulation at S phase at 5 uM after 21 hrs; format: functional, Mus musculus; procedure, shortened: as §1
L1210 [5] = assay: Cell cycle arrest in L1210 cell line by accumulation at S phase at 2.5 uM after 21 hrs; format: functional, Mus musculus; procedure, shortened: as §1
MC-38 = assay: Antiproliferative activity against mouse C38 cell line implanted in B6D2F1 mouse at 4 mg/kg, iv; format: functional
L1210 [6] = assay: Cell cycle arrest in L1210 cell line by accumulation at S phase at 0.25 uM after 21 hrs; format: functional, Mus musculus; procedure, shortened: as §1

SMILES	IC50 (L1210 [1])	IC50 (KB 3-1)	Activity (L1210 [2])	Activity (Nucleic Acid)	Activity (L1210 [3])	Activity (L1210 [4])	Activity (L1210 [5])	Activity (MC-38)	Activity (L1210 [6])
COc1cc2c(c3nc4ccc5ccccc5c4c(O)c13)C(=O)C(O)C(C)(C)O2 (centres undefined)	500 nM	2000 nM	inactive	inactive					
COc1cc2c(c3nc4ccc5ccccc5c4c(OC)c13)C=CC(C)(C)O2	28000 nM	33000 nM							
COc1cc2c(c3c1c(=O)c1c4ccccc4ccc1n3C)C(=O)[C@@H](OC(C)=O)C(C)(C)O2	2000 nM	6300 nM		inactive					
CCN(CC)C(=O)O[C@@H]1c2c(cc(OC)c3c(=O)c4c5ccccc5ccc4n(C)c23)OC(C)(C)[C@@H]1OC(=O)N(CC)CC (racemic)	900 nM	800 nM		Active	43%				
COc1cc2c(c3nc4ccc5ccccc5c4c(OC)c13)[C@@H](OC(C)=O)[C@@H](OC(C)=O)C(C)(C)O2 (racemic)	8000 nM	7200 nM		inactive					
CCC(=O)O[C@@H]1c2c(cc(OC)c3c(=O)c4c5ccccc5ccc4n(C)c23)OC(C)(C)[C@@H]1OC(=O)CC (racemic)	500 nM	100 nM		Active		70%			
COc1cc2c(c3c1c(=O)c1c4ccccc4ccc1n3C)[C@@H](O)[C@@H](OC(=O)N(C)C)C(C)(C)O2 (racemic)	500 nM	100 nM		Active	73%				
COc1cc2c(c3c1c(=O)c1c4ccccc4ccc1n3C)[C@@H](O)[C@@H](OC(C)=O)C(C)(C)O2 (racemic)	700 nM	200 nM		Active		76%			
COc1cc2c(c3nc4ccc5ccccc5c4c(OC)c13)[C@@H](O)[C@@H](O)C(C)(C)O2 (racemic)	1400 nM	6300 nM		inactive					
COc1cc2c(c3c1c(=O)c1c4ccccc4ccc1n3C)[C@@H](O)[C@@H](OC(=O)c1ccccc1)C(C)(C)O2 (racemic)	800 nM	300 nM		Active			73%		
COc1cc2c(c3c1c(=O)c1c4ccccc4ccc1n3C)[C@@H](OC(=O)CC(C)C)[C@@H](OC(=O)CC(C)C)C(C)(C)O2 (racemic)	700 nM	150 nM		Active	60%				
C=CCCC(=O)O[C@@H]1c2c(cc(OC)c3c(=O)c4c5ccccc5ccc4n(C)c23)OC(C)(C)[C@@H]1OC(=O)CCC=C (racemic)	500 nM	130 nM		Active	66%				
COc1cc2c(c3c1c(=O)c1c4ccccc4ccc1n3C)[C@@H](O)[C@@H](OC(=O)CC(C)C)C(C)(C)O2 (racemic)	1000 nM	200 nM		Active		73%			
CCC(=O)O[C@@H]1[C@H](O)c2c(cc(OC)c3c(=O)c4c5ccccc5ccc4n(C)c23)OC1(C)C (racemic)	500 nM	100 nM		Active		69%			
COc1cc2c(c3c1c(=O)c1c4ccccc4ccc1n3C)[C@@H](O)[C@@H](O)C(C)(C)O2 (racemic)	49000 nM	32000 nM		inactive					
COc1cc2c(c3c1c(=O)c1c4ccccc4ccc1n3C)[C@@H](OC(C)=O)[C@@H](OC(C)=O)C(C)(C)O2 (racemic)	700 nM	150 nM		Active		68%		> 80%	
COc1cc2c(c3c1c(=O)c1c4ccccc4ccc1n3C)[C@H]1OC(=O)O[C@H]1C(C)(C)O2 (racemic)	60 nM	15 nM		inactive					64%
C=CCCC(=O)O[C@@H]1[C@H](O)c2c(cc(OC)c3c(=O)c4c5ccccc5ccc4n(C)c23)OC1(C)C (racemic)	800 nM	250 nM		inactive		70%			
C=CCCC(=O)O[C@@H]1[C@H](OC(C)=O)c2c(cc(OC)c3c(=O)c4c5ccccc5ccc4n(C)c23)OC1(C)C (racemic)	700 nM	100 nM		Active		78%			
COc1cc2c(c3c1c(=O)c1c4ccccc4ccc1n3C)[C@@H](OC(C)=O)[C@@H](OC(=O)CC(C)C)C(C)(C)O2 (racemic)	800 nM	100 nM		Active		76%			
COc1cc2c(c3c1c(=O)c1cc4ccccc4cc1n3C)[C@@H](OC(C)=O)[C@@H](OC(C)=O)C(C)(C)O2 (racemic)	700 nM	100 nM		Active		73%			
COc1cc2c(c3c1c(=O)c1ccccc1n3C)C=CC(C)(C)O2 [ACRONINE]	23000 nM	3700 nM							
COc1cc2c(c3c1c(=O)c1c4ccccc4ccc1n3C)C=CC(C)(C)O2 [BENZO[A]ACRONYCINE]	2500 nM	8600 nM	inactive						

Reference: ChEMBL document CHEMBL1148521, “Synthesis, antitumor activity, and mechanism of action of benzo[a]pyrano[3,2-h]acridin-7-one analogues of acronycine” (J Med Chem, 2006)
